≈ marks a conversion by molar mass, not a printed value.
test system: Vero; assay: Cytotoxicity against African green monkey Vero cells after 72 hrs by MTT assay; format: cell-based; conditions: Chlorocebus sabaeus
Method in brief: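 Vero cells subcultured, then exposed to compound at 125, 62.5 and 31.25 μg/ml for 72 h. MTT added for a further 4 h; formazan dissolved in DMSO. Viability read from tetrazolium-to-formazan conversion and reported as IC50.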

`CN1CCN(c2ccc(NC(=O)/C=C/c3ccccc3)cc2)CC1` and `CCN1CCN(c2ccc(NC(=O)/C=C/c3ccccc3)cc2F)CC1` cannot be ordered by IC50: > 125 µg/mL for the first, > 125 µg/mL for the second.

`O=C(/C=C/c1ccccc1)Nc1ccc(N2CCN(C(=O)c3ccccc3C(F)(F)F)CC2)c(F)c1` and `O=C(/C=C/c1ccc([N+](=O)[O-])cc1)Nc1ccc(N2CCN(C(=O)c3ccncc3)CC2)c(F)c1` cannot be ordered by IC50: > 125 µg/mL for the first, > 125 µg/mL for the second.

In the case of `O=C(/C=C/c1ccc([N+](=O)[O-])cc1)Nc1ccc(N2CCN(C(=O)c3ccc(F)cc3)CC2)cc1`, the IC50 is reported as > 125 µg/mL.

test system: Mycobacterium tuberculosis; assay: Antitubercular activity against Mycobacterium tuberculosis H37Rv after 7 days by resazurin microtitre assay; format: functional; conditions: 168 h
Method in brief: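 M. tb H37Rv in Middlebrook 7H9 broth; compounds dissolved in DMSO (2 mg/ml stock), serially diluted in 96-well plate to 1.56–50 μg/ml, 100 μl cell suspension per well. After 7 days, 0.02% w/v resazurin added, incubated 1 more day; MIC = lowest concentration preventing blue-to-pink colour change (>90% inhibition), read visually. Isoniazid reference.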

Compared with `CCN1CCN(c2ccc(NC(=O)/C=C/c3ccc([N+](=O)[O-])cc3)cc2F)CC1`, `CN1CCN(c2ccc(NC(=O)/C=C/c3ccc([N+](=O)[O-])cc3)cc2F)CC1` is lower in MIC90: > 50 µg/mL for the first, 25 µg/mL (≈ 65 µM) for the second.

`COC(=O)N1CCN(c2ccc(NC(=O)/C=C/c3ccc([N+](=O)[O-])cc3)cc2F)CC1` and `CCOC(=O)N1CCN(c2ccc(NC(=O)/C=C/c3ccc([N+](=O)[O-])cc3)cc2F)CC1` cannot be ordered by MIC90: > 50 µg/mL for the first, > 50 µg/mL for the second.

`CCN1CCN(c2ccc(NC(=O)/C=C/c3ccc([N+](=O)[O-])cc3)cc2)CC1` and `CN1CCN(c2ccc(NC(=O)/C=C/c3ccc([N+](=O)[O-])cc3)cc2)CC1` are the same in MIC90: 12.5 µg/mL (≈ 32.9 µM) for the first, 12.5 µg/mL (≈ 34.1 µM) for the second.

`CCOC(=O)N1CCN(c2ccc(NC(=O)/C=C/c3ccccc3)cc2F)CC1` and `COC(=O)N1CCN(c2ccc(NC(=O)/C=C/c3ccccc3)cc2F)CC1` cannot be ordered by MIC90: > 50 µg/mL for the first, > 50 µg/mL for the second.

`COC(=O)N1CCN(c2ccc(NC(=O)/C=C/c3ccccc3)cc2)CC1` and `CCOC(=O)N1CCN(c2ccc(NC(=O)/C=C/c3ccccc3)cc2)CC1` cannot be ordered by MIC90: > 50 µg/mL for the first, > 50 µg/mL for the second.

Going from `O=C(/C=C/c1ccc([N+](=O)[O-])cc1)Nc1ccc(N2CCNCC2)c(F)c1` to `O=C(/C=C/c1ccc([N+](=O)[O-])cc1)Nc1ccc(N2CCNCC2)cc1`, the MIC90 rises from 12.5 µg/mL (≈ 33.7 µM) to 50 µg/mL (≈ 142 µM) (4-fold).

`O=C(/C=C/c1ccccc1)Nc1ccc(N2CCN(c3ccccn3)CC2)c(F)c1` and `O=C(/C=C/c1ccccc1)Nc1ccc(N2CCN(c3ccccn3)CC2)cc1` cannot be ordered by MIC90: > 50 µg/mL for the first, > 50 µg/mL for the second.

Compared with `CN1CCN(c2ccc(NC(=O)/C=C/c3ccccc3)cc2)CC1`, `CCN1CCN(c2ccc(NC(=O)/C=C/c3ccccc3)cc2)CC1` is 2-fold higher in MIC90: 6.25 µg/mL (≈ 19.4 µM) for the first, 12.5 µg/mL (≈ 37.3 µM) for the second.

`O=C(/C=C/c1ccc([N+](=O)[O-])cc1)Nc1ccc(N2CCN(C(=O)c3ccccc3C(F)(F)F)CC2)cc1` and `O=C(/C=C/c1ccc([N+](=O)[O-])cc1)Nc1ccc(N2CCN(C(=O)c3ccccc3C(F)(F)F)CC2)c(F)c1` cannot be ordered by MIC90: > 50 µg/mL for the first, > 50 µg/mL for the second.

First: O=C(/C=C/c1ccccc1)Nc1ccc(N2CCN(C(=O)c3ccc([N+](=O)[O-])cc3)CC2)cc1
Second: O=C(/C=C/c1ccccc1)Nc1ccc(N2CCN(C(=O)c3ccc(F)cc3)CC2)cc1
The MIC90 of the first is higher: > 50 µg/mL for the first, 25 µg/mL (≈ 58.2 µM) for the second.

`O=C(/C=C/c1ccc([N+](=O)[O-])cc1)Nc1ccc(N2CCN(c3ccccn3)CC2)c(F)c1` and `O=C(/C=C/c1ccc([N+](=O)[O-])cc1)Nc1ccc(N2CCN(c3ccccn3)CC2)cc1` cannot be ordered by MIC90: > 50 µg/mL for the first, > 50 µg/mL for the second.

Compared with `CC(C)(C)OC(=O)N1CCN(c2ccc(NC(=O)/C=C/c3ccc([N+](=O)[O-])cc3)cc2)CC1`, `COC(=O)N1CCN(c2ccc(NC(=O)/C=C/c3ccc([N+](=O)[O-])cc3)cc2)CC1` is higher in MIC90: 12.5 µg/mL (≈ 27.6 µM) for the first, > 50 µg/mL for the second.

Going from `O=C(/C=C/c1ccc([N+](=O)[O-])cc1)Nc1ccc(N2CCN(C(=O)c3cc(Cl)cc(Cl)c3)CC2)c(F)c1` to `O=C(/C=C/c1ccc([N+](=O)[O-])cc1)Nc1ccc(N2CCN(C(=O)c3cc(Cl)cc(Cl)c3)CC2)cc1`, the MIC90 rises from 12.5 µg/mL (≈ 23 µM) to > 50 µg/mL.

Compared with `O=C(/C=C/c1ccccc1)Nc1ccc(N2CCN(C(=O)c3ccccc3C(F)(F)F)CC2)c(F)c1`, `O=C(/C=C/c1ccccc1)Nc1ccc(N2CCN(C(=O)c3ccccc3C(F)(F)F)CC2)cc1` is 16-fold higher in MIC90: 3.12 µg/mL (≈ 6.28 µM) for the first, 50 µg/mL (≈ 104 µM) for the second.

First: CN1CCN(c2ccc(NC(=O)/C=C/c3ccccc3)cc2F)CC1
Second: CCN1CCN(c2ccc(NC(=O)/C=C/c3ccccc3)cc2F)CC1
The MIC90 of the first is 2-fold higher: 25 µg/mL (≈ 73.7 µM) for the first, 12.5 µg/mL (≈ 35.4 µM) for the second.

Going from `NNC(=O)c1ccncc1` [ISONIAZID] to `O=C(/C=C/c1ccccc1)Nc1ccc(N2CCN(C(=O)c3ccncc3)CC2)cc1`, the MIC90 rises from 0.39 µg/mL (≈ 2.84 µM) to 50 µg/mL (≈ 121 µM) (130-fold).

First: O=C(/C=C/c1ccccc1)Nc1ccc(N2CCN(C(=O)c3cc(Cl)cc(Cl)c3)CC2)cc1
Second: O=C(/C=C/c1ccccc1)Nc1ccc(N2CCN(C(=O)c3cc(Cl)cc(Cl)c3)CC2)c(F)c1
The MIC90 of the first is higher: > 50 µg/mL for the first, 12.5 µg/mL (≈ 25.1 µM) for the second.

`CCOC(=O)N1CCN(c2ccc(NC(=O)/C=C/c3ccc([N+](=O)[O-])cc3)cc2)CC1` and `O=C(/C=C/c1ccc([N+](=O)[O-])cc1)Nc1ccc(N2CCN(C(=O)Oc3ccccc3)CC2)cc1` cannot be ordered by MIC90: > 50 µg/mL for the first, > 50 µg/mL for the second.

`O=C(/C=C/c1ccccc1)Nc1ccc(N2CCN(C(=O)Oc3ccccc3)CC2)cc1` and `O=C(/C=C/c1ccccc1)Nc1ccc(N2CCN(C(=O)Oc3ccccc3)CC2)c(F)c1` cannot be ordered by MIC90: > 50 µg/mL for the first, > 50 µg/mL for the second.

`CC(C)(C)OC(=O)N1CCN(c2ccc(NC(=O)/C=C/c3ccc([N+](=O)[O-])cc3)cc2F)CC1` and `CC(C)(C)OC(=O)N1CCN(c2ccc(NC(=O)/C=C/c3ccccc3)cc2F)CC1` are the same in MIC90: 50 µg/mL (≈ 106 µM) for the first, 50 µg/mL (≈ 118 µM) for the second.

First: O=C(/C=C/c1ccccc1)Nc1ccc(N2CCNCC2)cc1
Second: O=C(/C=C/c1ccccc1)Nc1ccc(N2CCNCC2)c(F)c1
The MIC90 of the first is 2-fold lower: 12.5 µg/mL (≈ 40.7 µM) for the first, 25 µg/mL (≈ 76.8 µM) for the second.

`O=C(/C=C/c1ccc([N+](=O)[O-])cc1)Nc1ccc(N2CCN(C(=O)c3ccncc3)CC2)c(F)c1` and `O=C(/C=C/c1ccc([N+](=O)[O-])cc1)Nc1ccc(N2CCN(C(=O)c3ccc(F)cc3)CC2)c(F)c1` are the same in MIC90: 12.5 µg/mL (≈ 26.3 µM) for the first, 12.5 µg/mL (≈ 25.4 µM) for the second.

First: O=C(/C=C/c1ccccc1)Nc1ccc(N2CCN(C(=O)c3ccc(F)cc3)CC2)c(F)c1
Second: O=C(/C=C/c1ccccc1)Nc1ccc(N2CCN(C(=O)c3ccc([N+](=O)[O-])cc3)CC2)c(F)c1
The MIC90 of the first is higher: > 50 µg/mL for the first, 12.5 µg/mL (≈ 26.3 µM) for the second.

First: CC(C)(C)OC(=O)N1CCN(c2ccc(NC(=O)/C=C/c3ccccc3)cc2)CC1
Second: O=C(/C=C/c1ccccc1)Nc1ccc(N2CCN(C(=O)c3ccncc3)CC2)c(F)c1
The MIC90 of the first is lower: 12.5 µg/mL (≈ 30.7 µM) for the first, > 50 µg/mL for the second.

`O=C(/C=C/c1ccc([N+](=O)[O-])cc1)Nc1ccc(N2CCN(C(=O)c3ccc([N+](=O)[O-])cc3)CC2)c(F)c1` and `O=C(/C=C/c1ccc([N+](=O)[O-])cc1)Nc1ccc(N2CCN(C(=O)c3ccc([N+](=O)[O-])cc3)CC2)cc1` cannot be ordered by MIC90: > 50 µg/mL for the first, > 50 µg/mL for the second.

Compared with `O=C(/C=C/c1ccc([N+](=O)[O-])cc1)Nc1ccc(N2CCN(C(=O)Oc3ccccc3)CC2)c(F)c1`, `O=C(/C=C/c1ccc([N+](=O)[O-])cc1)Nc1ccc(N2CCN(C(=O)c3ccc(F)cc3)CC2)cc1` is lower in MIC90: > 50 µg/mL for the first, 12.5 µg/mL (≈ 26.3 µM) for the second.

With `O=C(/C=C/c1ccc([N+](=O)[O-])cc1)Nc1ccc(N2CCN(C(=O)c3ccncc3)CC2)cc1` the MIC90 was > 50 µg/mL.

test system: not listed separately; assay: Selectivity index, ratio of IC50 for African green monkey Vero cells to MIC for Mycobacterium tuberculosis H37Rv; format: toxicity, cell-based; conditions: read-out: Selectivity Index
Method in brief: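 SI = Vero IC50 / H37Rv MIC. Vero cytotoxicity by MTT: subcultured cells exposed 72 h to 125, 62.5, 31.25 μg/ml; MTT added 4 h, formazan dissolved in DMSO. MIC by REMA: H37Rv in 7H9 broth, 1.56–50 μg/ml serial dilutions, 7 days then resazurin 1 day, visual colour read.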

`CN1CCN(c2ccc(NC(=O)/C=C/c3ccccc3)cc2)CC1` and `CCN1CCN(c2ccc(NC(=O)/C=C/c3ccccc3)cc2F)CC1` cannot be ordered by selectivity ratio: > 10 for the first, > 10 for the second.

`O=C(/C=C/c1ccccc1)Nc1ccc(N2CCN(C(=O)c3ccccc3C(F)(F)F)CC2)c(F)c1` and `O=C(/C=C/c1ccc([N+](=O)[O-])cc1)Nc1ccc(N2CCN(C(=O)c3ccncc3)CC2)c(F)c1` cannot be ordered by selectivity ratio: > 40 for the first, > 10 for the second.

For `O=C(/C=C/c1ccc([N+](=O)[O-])cc1)Nc1ccc(N2CCN(C(=O)c3ccc(F)cc3)CC2)cc1`, the selectivity ratio was > 10.

From ChEMBL document CHEMBL3124771, “Design, synthesis and antitubercular evaluation of novel series of N-[4-(piperazin-1-yl)phenyl]cinnamamide derivatives” (Eur J Med Chem, 2014)
